Screening data: PubChem BioAssay, Broad Institute
Ecoli rRNA inh = selective bacterial rRNA inhibition in E. coli; GFP signal change (wild-type ribosome), % (test concentration not listed); E. coli WT GFP vs humanized-ribosome RFP mutants, fluorescence, 24 h; active compounds read low; DMSO median 0, no signal -100; 1.6% of 350,000 active;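 active means significant combined selectivity score with lowered wild-type GFP, culture density cut under 30%, mutant RFP and density less affected; inactive means any of these conditions unmet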
ERAP1 HTS inh = ERAP1 (human) enzyme inhibition; Q9NZ08; AID 652197; 0.15% of 340,000 active; inhibition, % at 10.7 µM; recombinant ERAP1, Leu-AMC fluorescence, 60 min;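 active means mean replicate inhibition of at least 30%, or all replicates individually reaching that 30% level; inactive means mean below 30% and not every replicate reaching it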;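 further: 0% = neutral control wells and 100% = L-leucinethiol positive control wells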
S100A4 MyoIIA = S100A4-myosin IIA interaction inhibition. 0.14% of 360,000 active. S100A4/TAMRA-MyoIIA peptide fluorescence polarization. inhibition, % at 10.7 µM;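 active means mean inhibition of at least 70% across replicates, with every replicate also reaching that level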
Target sequence (P26447 whole entry, looked up): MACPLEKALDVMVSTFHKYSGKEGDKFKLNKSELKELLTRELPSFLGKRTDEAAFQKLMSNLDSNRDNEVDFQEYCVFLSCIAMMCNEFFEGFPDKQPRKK
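Test system: S100A4 monomer protein; Medium: HEPES pH 7.2 with CaCl2, KCl, NaCl, DTT, Triton; Probe or stimulus: TAMRA-labelled myosin IIA heavy-chain peptide probe, 5 nM; Doses: one dose per compound; Times: polarization read 5 min after assay mix addition, stable 5–60 min; Benchmarks: neutral control DMSO, positive control TFP.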
SIRT5 block = sirtuin-5 (human) deacylase inhibition; Q9NXA8; Purified SirT5, succinyl-peptide AMC, trypsin-coupled fluorescence; inhibition, % at 15 µM; 1.1% of 330,000 active; in the data active means inhibition above about 15%
Target sequence (Q9NXA8 whole entry, looked up): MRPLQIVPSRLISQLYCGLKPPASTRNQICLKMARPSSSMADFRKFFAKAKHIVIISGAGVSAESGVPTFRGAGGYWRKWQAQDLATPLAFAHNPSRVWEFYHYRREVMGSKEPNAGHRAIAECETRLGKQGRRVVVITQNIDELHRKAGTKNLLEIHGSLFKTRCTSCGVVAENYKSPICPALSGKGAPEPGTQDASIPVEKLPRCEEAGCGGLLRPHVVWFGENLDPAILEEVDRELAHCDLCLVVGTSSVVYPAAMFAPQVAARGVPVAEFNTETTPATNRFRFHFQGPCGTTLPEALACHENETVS
CFTR F508del cor = correctors of CFTR F508del function in bronchial epithelial cells. 0.36% of 350,000 active. CFBE cells, YFP halide quenching; stimulated with forskolin plus potentiator P3; % fluorescence drop versus neutral controls. AID 720511. activity (quench increase), % at 7.58 µM;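 active means mean added fluorescence quench of at least 8% versus neutral control, with both replicates also reaching 8%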;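 further: cells transiently co-express mutant CFTR-F508del with the halide-sensitive YFP; corrector assay measuring rescue of mutant channel to the surface after 24 h compound exposure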
An asterisk follows results filed as active. Rows were chosen to be rich in hits. Some 3.1% of all compounds tested hit in one or more screens of this group.

C/C(=N\NC(=O)COc1ccccc1-c1ccccc1)c1ccccn1 was read as Ecoli rRNA inh -49.5*, ERAP1 HTS inh 4.2, S100A4 MyoIIA -2.0, SIRT5 block -0.1 and CFTR F508del cor -3.4.
`C[C@@H]1CN([C@@H](C)CO)C(=O)Cc2cc(NS(=O)(=O)c3cccs3)ccc2O[C@H]1CN(C)C` gave Ecoli rRNA inh 3.5, ERAP1 HTS inh 1.5, S100A4 MyoIIA 6.6, SIRT5 block 0.0 and CFTR F508del cor -2.4.
`CO[C@@H]1CN(C)C(=O)c2cc(NC(=O)Nc3ccccc3F)ccc2OC[C@H](C)N(C)C[C@H]1C` gave Ecoli rRNA inh 1.5, ERAP1 HTS inh -0.5, S100A4 MyoIIA -1.7, SIRT5 block 5.1 and CFTR F508del cor 0.7.
For CCOC(=O)c1sc2nc(OCc3cccnc3)cc(C)c2c1N the results were Ecoli rRNA inh -3.5, ERAP1 HTS inh 0.5, S100A4 MyoIIA 14.9, SIRT5 block 24.8* and CFTR F508del cor 1.5.
For O=C(O)CN1C(=O)C2(OCCO2)c2cc(Br)ccc21 the results were ERAP1 HTS inh 1.4, S100A4 MyoIIA -1.5, SIRT5 block -2.9 and CFTR F508del cor 0.0.
`CO[C@H]1CN(C)C(=O)c2cc(NC(=O)CC(F)(F)F)ccc2OC[C@H](C)N(C(C)=O)C[C@@H]1C` gave Ecoli rRNA inh 3.4, ERAP1 HTS inh 1.8, S100A4 MyoIIA -6.2, SIRT5 block 16.1* and CFTR F508del cor -6.3.
CC(C)(C)C1CCC(OC(=O)C[N+]2(C)CCCC2)CC1 (stereo not given) was read as Ecoli rRNA inh 6.7, ERAP1 HTS inh 40.9*, S100A4 MyoIIA -3.3, SIRT5 block -0.1 and CFTR F508del cor 3.0.
CCn1c(SCC(=O)c2ccccc2)nc2ccccc2c1=O was read as Ecoli rRNA inh 2.5, ERAP1 HTS inh 0.0, S100A4 MyoIIA -8.4, SIRT5 block -3.4 and CFTR F508del cor 1.8.
Screening O=C(C[C@H]1C[C@H]2c3cc(NC(=O)Nc4ccc(C(F)(F)F)cc4)ccc3O[C@H]2[C@@H](CO)O1)NCc1ccc2c(c1)OCO2 returned Ecoli rRNA inh 2.1, ERAP1 HTS inh -1.8, S100A4 MyoIIA -2.9, SIRT5 block 8.0 and CFTR F508del cor -1.3.
Cc1cc(O)cc2c1C1CCC3(C)C(=O)CCC3C1C=C2 (stereo not given) was read as Ecoli rRNA inh -31.2, ERAP1 HTS inh -1.0, S100A4 MyoIIA -5.2, SIRT5 block -2.0 and CFTR F508del cor 8.3*.
For C[C@@H]1CN([C@H](C)CO)C(=O)c2cc(NC(=O)Nc3ccccc3)ccc2O[C@@H]1CN(C)S(=O)(=O)c1ccccc1 the results were Ecoli rRNA inh -1.2, ERAP1 HTS inh -1.2, S100A4 MyoIIA 14.9, SIRT5 block -1.6 and CFTR F508del cor 0.6.
`C[C@H]1CN([C@@H](C)CO)C(=O)c2ccccc2-c2ccccc2CO[C@H]1CN(C)C(=O)c1ccc(F)cc1` gave Ecoli rRNA inh -1.6, ERAP1 HTS inh 2.3, S100A4 MyoIIA 3.4, SIRT5 block 0.6 and CFTR F508del cor -3.9.
C[C@@H]1CN([C@@H](C)CO)C(=O)c2cc(NS(=O)(=O)c3ccccc3)ccc2O[C@H]1CN(C)C(=O)Nc1ccc(F)cc1 was read as Ecoli rRNA inh 1.2, ERAP1 HTS inh 0.3, S100A4 MyoIIA 3.0, SIRT5 block 0.7 and CFTR F508del cor -1.0.
COc1ccc(CNC(=O)NCCc2c[nH]c3ccccc23)cc1 was read as Ecoli rRNA inh -4.7, ERAP1 HTS inh -3.3, S100A4 MyoIIA 5.9, SIRT5 block -2.5 and CFTR F508del cor -0.5.
For CCN(CC)CCN1C(=O)C2C(C(=O)Nc3cccc(C)c3)C3C=CC2(O3)C1C(=O)NC1CCCC(C)C1C (stereo not given) the results were Ecoli rRNA inh -2.2, ERAP1 HTS inh -0.1, S100A4 MyoIIA 5.5, SIRT5 block 19.0* and CFTR F508del cor -0.8.
Screening NC(=O)C1CCN(C2=C(NS(=O)(=O)c3ccc(Cl)cc3)C(=O)c3ccccc3C2=O)CC1 returned Ecoli rRNA inh -21.1*, ERAP1 HTS inh 4.1, S100A4 MyoIIA 3.5, SIRT5 block 2.2 and CFTR F508del cor -0.4.
CC(C)(CO)CNC(=O)CCc1nnc(CCCc2ccccc2)o1 was read as Ecoli rRNA inh 3.2, ERAP1 HTS inh -1.9, S100A4 MyoIIA 4.2, SIRT5 block 2.7 and CFTR F508del cor 0.2.
